Each structure is given as a SMILES string.

The nature of data set [1]: Solubility of the compound in 0.1 % DMSO/PBS solution at 4 uM after 2 hrs by HPLC analysis. It is filed as physicochemical. The conditions noted are these: buffer. The essentials:
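A 4 mM DMSO stock was diluted 1000× into PBS, vortexed, sonicated 20 min at 25 °C and equilibrated 2 h at room temperature. After centrifugation for 20 min, the supernatant was analysed by HPLC at 310 nm against a standard curve. Maximum concentration was estimated from quantitation of the stock in 0.1% DMSO/water. Values are SD of ≥3 independent measurements.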

Data set [2] in a line: Solubility of the compound in 0.1 % DMSO/PBS solution assessed as radius of the aggregate particle at 4 uM measured over 10 mins by dynamic light scattering method. The format is physicochemical. The settings on record: buffer. The essentials: (§1)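 DMSO stocks (1, 4, 10 mM) were centrifuged, then diluted 1000× into PBS (final 0.1% DMSO). Dynamic light scattering used a 659 nm laser at a 90° angle and 25 °C, with 10–15 s acquisitions over 10 min. Radius came from a cumulant fit of averaged autocorrelation functions at the lowest concentration giving 3× buffer signal. Values are SD of ≥3 independent measurements.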

Data set [3] is described as follows: Solubility of the compound in 0.1 % DMSO/PBS solution at 4 uM after 2 hrs by HPLC analysis in presence of 35 mM dextrose. The settings on record: buffer. The format is physicochemical. The essentials: (§2)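 The 4 mM DMSO stock was diluted 1000× into PBS containing 35 mM dextrose, 5 mM γCD, 50 mM HpβCD or 6 mg/mL hypromellose. Samples were sonicated 20 min at 25 °C, equilibrated 2 h at room temperature and centrifuged. The soluble fraction was measured by HPLC peak area at 310 nm against a standard curve. Values are SD of ≥3 independent measurements.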

A short description of data set [4]: Solubility of the compound in 0.1 % DMSO/PBS solution at 4 uM after 2 hrs by HPLC analysis in presence of 5 mM gamma-cyclodextrin. It is filed as physicochemical. The conditions noted are these: buffer. The essentials:
as §2

Data set [5] in a line: Solubility of the compound in 0.1 % DMSO/PBS solution at 4 uM after 2 hrs by HPLC analysis in presence of 6 mg/ml hypromellose. The conditions noted are these: buffer. It is filed as physicochemical. A digest of the protocol: as §2
Data set [6] in a line: Solubility of the compound in 0.1 % DMSO/PBS solution assessed as radius of the aggregate particle at 1 uM measured over 10 mins by dynamic light scattering method. The format is physicochemical. The conditions noted are these: buffer. A digest of the protocol:
as §1

The subject of data set [7] is Plasma. The data set is described as follows: Drug uptake in C57Bl/6 mouse plasma at 120 nmol, ip in 1 % DMSO/80 mM HPbeta-CD/PBS vehicle measured after 24 hrs. The format is ADME, organism-based. The conditions noted are these: in vivo. The essentials: (§3)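 C57bl/6 mice, 8–12 weeks old, received an IP injection of 200 μL PBS containing 120 nmol compound in the stated vehicle. Under isoflurane, blood was drawn retro-orbitally at three time points. Plasma from four mice was pooled (5 μL each), precipitated with methanol, spiked with Boc-Py-OMe as internal control, and quantified by HPLC at 310 nm against a standard curve.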

Data set [8] can be described thus: Plasma concentration of compound in C57Bl/6 mouse at 120 nmol, ip in 1 % DMSO/80 mM HPbeta-CD/PBS vehicle measured after 1.5 hrs. It is filed as ADME, organism-based. The essentials:
as §3

Data set [9] in a line: Solubility of the compound in 0.1 % DMSO/PBS solution at 4 uM after 2 hrs by HPLC analysis in presence of 50 mM 2-hydroxypropyl-beta-cyclodextrin. The format is physicochemical. The conditions noted are these: buffer. The essentials: as §2
Data set [10] can be described thus: Plasma concentration of compound in C57Bl/6 mouse at 120 nmol, ip in 20 % DMSO/PBS vehicle measured after 1.5 hrs. The format is ADME, organism-based. The essentials: as §3
Data set [11] concerns Plasma. Kind of data set: Drug uptake in C57Bl/6 mouse plasma at 120 nmol, ip in 20 % DMSO/PBS vehicle measured after 24 hrs. The conditions noted are these: in vivo. It is filed as ADME, organism-based. A digest of the protocol: as §3
In data set [12] the test system is A549. The data set is described as follows: Drug uptake in human A549 cells incubated with mouse plasma isolated 4.5 hr post administration with compound measured after 16 hrs by confocal microscopy. The format is ADME, cell-based. A digest of the protocol: (§4)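 A549 cells were seeded at 100k cells/mL in F-12K/10% FBS and allowed to adhere for 18 h at 37 °C in 5% CO2. Medium was replaced with 200 μL fresh medium plus 20 μL plasma. The plasma came from mice given 120 nmol IP in 20% DMSO/80 mM HpβCD/PBS. After 16 h, live cells were imaged by confocal microscopy (63× oil objective, fluorescein filters).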

Data set [13] is described as follows: Solubility of the compound in 20 % DMSO/PBS. It is filed as physicochemical. The settings on record: buffer.
The subject of data set [14] is A549. Kind of data set: Drug uptake in human A549 cells incubated with mouse plasma isolated 1.5 hr post administration with compound measured after 16 hrs by confocal microscopy. It is filed as ADME, cell-based. A digest of the protocol:
as §4

With `CC(=O)N[C@@H](CNC(=O)c1cc(NC(=O)c2cc(NC(=O)c3cc(NC(=O)c4nccn4C)cn3C)cn2C)cn1C)CC(=O)Nc1cn(C)c(C(=O)Nc2cc(C(=O)Nc3cc(C(=O)Nc4cc(C(=O)NCCCN(C)CCCNC(=O)c5cccc(C(=O)O)c5)n(C)c4)n(C)c3)n(C)c2)n1`, the solubility entry in [1] is on record as “Insoluble”. In data set [2], the Activity was 74 nm.

Turning to `Cn1cc2cc1C(=O)NCCCC(=O)Nc1cn(C)c(n1)C(=O)Nc1cn(C)c(n1)C(=O)Nc1cc(n(C)c1)C(=O)Nc1cc(n(C)c1)C(=O)NC[C@H](N)CC(=O)Nc1cc(n(C)c1)C(=O)Nc1cc(n(C)c1)C(=O)Nc1cc(n(C)c1)C(=O)N2`, the solubility result is reported as “Insoluble” in [3], “soluble” in data set [4], “soluble” in data set [5] and “Insoluble” in data set [1]. In data set [2], the Activity is 197 nm.

As for `Cn1cc2cc1C(=O)NC[C@H](N)CC(=O)Nc1cc(n(C)c1)C(=O)Nc1cc(n(C)c1)C(=O)Nc1cc(n(C)c1)C(=O)Nc1cc(n(C)c1)C(=O)NC[C@H](N)CC(=O)Nc1cn(C)c(n1)C(=O)Nc1cn(C)c(n1)C(=O)Nc1cc(n(C)c1)C(=O)N2`, the solubility result in [1] is “Insoluble”. In [2], the Activity came to 347 nm.

With `CC(=O)N[C@H]1CNC(=O)c2cc(cn2C)NC(=O)c2cc(cn2C)NC(=O)c2nc(cn2C)NC(=O)c2nc(cn2C)NC(=O)C[C@@H](NC(C)=O)CNC(=O)c2cc(cn2C)NC(=O)c2cc(cn2C)NC(=O)c2cc(cn2C)NC(=O)c2cc(cn2C)NC(=O)C1`, the solubility result in [1] is listed as “Insoluble”. Besides, in data set [2], the Activity is 182 nm.

`CN(CCCNC(=O)c1cccc(C(=O)O)c1)CCCNC(=O)c1cc(NC(=O)c2cc(NC(=O)c3cc(NC(=O)c4nc(NC(=O)C[C@H](CNC(=O)c5cc(NC(=O)c6cc(NC(=O)c7cc(NC(=O)c8nccn8C)cn7C)cn6C)cn5C)NC(=O)c5ccccc5)cn4C)cn3C)cn2C)cn1C`: the solubility result in data set [1] is listed as “Insoluble”. Also, the Activity in data set [2] amounted to 127 nm; in data set [6], 87 nm.

Take `CN(CCCNC(=O)c1cc(NC(=O)c2cc(NC(=O)c3cc(NC(=O)c4nc(NC(=O)C[C@@H](N)CNC(=O)c5cc(NC(=O)c6cc(NC(=O)c7cc(NC(=O)c8nccn8C)cn7C)cn6C)cn5C)cn4C)cn3C)cn2C)cn1C)CCCNC(=S)Nc1ccc(-c2c3ccc(=O)cc-3oc3cc(O)ccc23)c(C(=O)O)c1`: the Activity in data set [6] worked out at 294 nm.

Consider `CN(CCCNC(=O)c1cc(NC(=O)c2cc(NC(=O)c3cc(NC(=O)c4nc(NC(=O)C[C@H](CNC(=O)c5cc(NC(=O)c6cc(NC(=O)c7cc(NC(=O)c8nccn8C)cn7C)cn6C)cn5C)NC(=O)c5ccccc5)cn4C)cn3C)cn2C)cn1C)CCCNC(=S)Nc1ccc(-c2c3ccc(=O)cc-3oc3cc(O)ccc23)c(C(=O)O)c1`, for which the Activity in data set [6] is listed as 147 nm.

Turning to `CN(CCCNC(=O)c1cccc(C(=O)O)c1)CCCNC(=O)c1cc(NC(=O)c2cc(NC(=O)c3cc(NC(=O)c4cc(NC(=O)[C@H](N)CCNC(=O)c5cc(NC(=O)c6cc(NC(=O)c7nc(NC(=O)c8nccn8C)cn7C)cn6C)cn5C)cn4C)cn3C)cn2C)cn1C`, the Drug uptake entry with Plasma [7] and in the data set on Plasma [11] was “Not Active” each time. Besides, the concentration at 1.5 h in data set [8] and in data set [10] was 13 µM each time. Moreover, the solubility entry in data set [3] is listed as “Insoluble”; in data set [4] it was “soluble”; in [5], “soluble”; in data set [9], “soluble”; in data set [1] it was “Insoluble”. The Activity in [2] was found to be 124 nm.

As to `CN(CCCNC(=O)c1cccc(C(=O)O)c1)CCCNC(=O)c1cc(NC(=O)c2cc(NC(=O)c3cc(NC(=O)c4cc(NC(=O)C[C@@H](N)CNC(=O)c5cc(NC(=O)c6cc(NC(=O)c7nc(NC(=O)c8nccn8C)cn7C)cn6C)cn5C)cn4C)cn3C)cn2C)cn1C`, the solubility result is listed as “soluble” in data set [9] and “Insoluble” in [1]. The Activity in data set [2] was determined as 108 nm.

For `CC(=O)N[C@@H](CNC(=O)c1cc(NC(=O)c2cc(NC(=O)c3nc(NC(=O)c4nccn4C)cn3C)cn2C)cn1C)CC(=O)Nc1cc(C(=O)Nc2cc(C(=O)Nc3cc(C(=O)Nc4cc(C(=O)NCCCN(C)CCCNC(=O)c5cccc(C(=O)O)c5)n(C)c4)n(C)c3)n(C)c2)n(C)c1`, the solubility result in data set [9] was “soluble”; in [1], “Insoluble”. Besides, the Activity in [2] amounted to 100 nm.

As for `CN(CCCNC(=O)c1cccc(C(=O)O)c1)CCCNC(=O)c1cc(NC(=O)c2cc(NC(=O)c3cc(NC(=O)c4cc(NC(=O)C[C@H](CNC(=O)c5cc(NC(=O)c6cc(NC(=O)c7nc(NC(=O)c8nccn8C)cn7C)cn6C)cn5C)NC(=O)c5ccccc5)cn4C)cn3C)cn2C)cn1C`, the solubility result in data set [9] was “soluble”; in data set [1], “Insoluble”. The figures for the Activity in data set [2] and in data set [6] were 176 nm and 123 nm, respectively.

Take `CN(CCCNC(=O)c1cc(NC(=O)c2cc(NC(=O)c3cc(NC(=O)c4cc(NC(=O)[C@H](N)CCNC(=O)c5cc(NC(=O)c6cc(NC(=O)c7nc(NC(=O)c8nccn8C)cn7C)cn6C)cn5C)cn4C)cn3C)cn2C)cn1C)CCCNC(=S)Nc1ccc(-c2c3ccc(=O)cc-3oc3cc(O)ccc23)c(C(=O)O)c1`: the results for the Drug uptake entry in the data set on A549 [12] and with A549 [14] were “Not Active” and “Active”, respectively. For the same compound, in data set [13], the solubility entry was “Insoluble”.

With `CN(CCCNC(=O)c1cccc(C(=O)O)c1)CCCNC(=O)c1cc(NC(=O)c2cc(NC(=O)c3cc(NC(=O)c4nc(NC(=O)C[C@@H](N)CNC(=O)c5cc(NC(=O)c6cc(NC(=O)c7cc(NC(=O)c8nccn8C)cn7C)cn6C)cn5C)cn4C)cn3C)cn2C)cn1C`, in data set [1], the solubility result was “Insoluble”. Further, the Activity in [2] worked out at 104 nm.

For the compound `CN(CCCNC(=O)c1cccc(C(=O)O)c1)CCCNC(=O)c1cc(NC(=O)c2cc(NC(=O)c3cc(NC(=O)c4nc(NC(=O)[C@H](N)CCNC(=O)c5cc(NC(=O)c6cc(NC(=O)c7cc(NC(=O)c8nccn8C)cn7C)cn6C)cn5C)cn4C)cn3C)cn2C)cn1C`, the solubility entry in [1] is reported as “Insoluble”. In [2], the Activity was determined as 182 nm.
